Data taken from PMC4968691 (Inorganic chemistry, 2012).

Legend:
[1] = ^177Lu/^64Cu human blood serum competition; type: in vitro ADME
In short: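 Test chelator was labelled with 177Lu or 64Cu in 10 mM NaOAc pH 5.0 for 10 min at ambient temperature. Thawed human serum (750 µL), 300 µL complex and 450 µL PBS were run in triplicate at 37 °C and 550 rpm. Sampling was at 1.5/24 h (177Lu) and 1/20 h (64Cu). Aliquots were PBS-diluted, counted and passed through PD-10 size exclusion, and the PBS eluate was counted as serum-bound. Result is % chelate-bound.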

[2] = ^67Ga/^111In mouse serum competition; type: in vitro ADME; conditions: mouse blood serum
In short: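 Test chelator (0.3 mg/mL) was labelled with 67Ga (NaOAc 10 mM, pH 4) or 111In (pH 5) for 10 min at ambient temperature. Complex was added to thawed mouse serum plus PBS in triplicate and held at ambient temperature. Sampling was at 15 min, 1 h and 2 h (67Ga) and 1 and 24 h (111In). Aliquots were diluted to 2.5 mL PBS, counted and loaded on PD-10. The 3.5 mL PBS eluate, holding protein-bound activity, was counted against pre-load activity.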

[3] = ^64Cu biodistribution in healthy nude athymic mice; type: in vivo, mouse; conditions: n = 4
In short: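 Healthy nude athymic mice received the HPLC-purified 64Cu complex by tail vein: ~30 µCi (~3 µg) in 200 µL of 2:1 saline:PBS, pH 7. Mice were killed by CO2 at 15 min, 1, 4 and 24 h (n = 4). Organs were rinsed, air-dried 5 min, weighed and gamma-counted. Counts were background- and decay-corrected, calibrated against 64Cu standards and expressed as %ID/g.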

[4] = 24 h, with both ^177Lu and ^111In; cited from earlier work

For `O=C(O)CN1CCN(CC(=O)O)CCN(CC(=O)O)CCN(CC(=O)O)CC1` [DOTA, 1,4,7,10-tetraazacyclododecane-1,4,7,10-tetraacetic acid], the “long-term stability (% chelator-bound radiometal)” value ([1]; 20 h, 37 °C, 550 rpm, ^64Cu, n = 3) was 74%.
With `O=C(O)c1cccc(CN(CCN(Cc2cn(Cc3ccccc3)nn2)Cc2cccc(C(=O)O)n2)Cc2cn(Cc3ccccc3)nn2)n1` [H2azapa, N,N′-[1-Benzyl-1,2,3-triazole-4-yl]methyl-N,N′-[6-(carboxy)-pyridin-2-yl]-1,2-diaminoethane] the “^64Cu transchelated to serum proteins” value ([1]; 20 h, 37 °C) was 2%, the “^177Lu transchelated by serum proteins” value ([1]; 24 h, ^177Lu complex) was 54% and the “^111In transchelated by serum proteins” value ([2]; 24 h, ^111In complex) was 35%. The “organ uptake, heart” value ([3]; 4 h post i.v. injection) was 3.8 % ID/g and the “organ uptake, heart” value ([3]; 24 h post i.v. injection) was 3.4 % ID/g.
In the case of `O=C(O)CN(CCN(CC(=O)O)Cc1cccc(C(=O)O)n1)Cc1cccc(C(=O)O)n1` [H4octapa], the stable in serum [4] is listed as over 85% and the “transchelated by serum proteins” value [4] is listed as under 15%.
In the case of `O=C([O-])CN(CCN(CC(=O)[O-])CC(=O)[O-])CCN(CC(=O)[O-])CC(=O)[O-].[111In+3].[H+].[H+]` [[^111In(DTPA)]^2−], the “medium-term stability (% chelator-bound radiometal)” value ([2]; 1 h, 25 °C, n = 3) is reported as 87 (±2) % and the “long-term stability (% chelator-bound radiometal)” value ([2]; 24 h, 25 °C, ^111In, n = 3) is reported as 88 (±2) %.
For `O=C([O-])CN1CCN(CC(=O)[O-])CCN(CC(=O)[O-])CCN(CC(=O)[O-])CC1.[177Lu+3].[H+]` [[^177Lu(DOTA)]^−], the “medium-term stability (% chelator-bound radiometal)” value ([1]; 1.5 h, 37 °C, 550 rpm, ^177Lu, n = 3) was 87.7 (±0.7) % and the “long-term stability (% chelator-bound radiometal)” value ([1]; 24 h, 37 °C, 550 rpm, ^177Lu, n = 3) was 87 (±2) %.
